The values below come from ChEMBL document CHEMBL1142682, “Design, synthesis, and biological evaluation of novel potent and selective alphavbeta3/alphavbeta5 integrin dual inhibitors with improved bioavailability. Selection of the molecular core” (J Med Chem, 2005).

A word on the IC50: it is the concentration at which inhibition is half-maximal. For orientation: half-life means the time in which the quantity being followed falls by half. Low readings indicate fast loss, high ones slow loss. For orientation: Tmax means the time from dosing to the highest level. A word on the Cmax: it is the maximum level reached in the sampled fluid or tissue. One may read the MRT as a mean duration of stay, worked out from the concentration-time curve. For orientation: clearance means the rate of elimination divided by the concentration. High values mean efficient removal, low ones inefficient removal.

Bounds are passed on as bounds.

A short description of series [1]: Extension in area under curve for the compound was determined in mouse upon 50 mpk peroral administration. It is filed as ADME. The settings on record: in vivo, po, 50 mg/kg.
The target in the next series is Integrin alpha-V/beta-5 (Homo sapiens, UniProt P06756+P18084). Briefly: In vitro inhibition of human alphaV-beta5 integrin binding in ELISA. It is filed as protein-complex assay. In outline: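 Human αvβ5 coated at 1 µg/mL in Tris buffer with Ca, Mg, Mn; biotinylated human vitronectin (1 µg/mL) plus compounds (0.0001-20 µM) incubated 2 h, all at room temperature. NeutrAvidin-HRP, OPD development, absorbance 492 nm; IC50 from four-parameter fit of triplicate % inhibition relative to buffer controls.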
Sequence of Integrin alpha-V/beta-5 (P06756 31-889 limits assumed): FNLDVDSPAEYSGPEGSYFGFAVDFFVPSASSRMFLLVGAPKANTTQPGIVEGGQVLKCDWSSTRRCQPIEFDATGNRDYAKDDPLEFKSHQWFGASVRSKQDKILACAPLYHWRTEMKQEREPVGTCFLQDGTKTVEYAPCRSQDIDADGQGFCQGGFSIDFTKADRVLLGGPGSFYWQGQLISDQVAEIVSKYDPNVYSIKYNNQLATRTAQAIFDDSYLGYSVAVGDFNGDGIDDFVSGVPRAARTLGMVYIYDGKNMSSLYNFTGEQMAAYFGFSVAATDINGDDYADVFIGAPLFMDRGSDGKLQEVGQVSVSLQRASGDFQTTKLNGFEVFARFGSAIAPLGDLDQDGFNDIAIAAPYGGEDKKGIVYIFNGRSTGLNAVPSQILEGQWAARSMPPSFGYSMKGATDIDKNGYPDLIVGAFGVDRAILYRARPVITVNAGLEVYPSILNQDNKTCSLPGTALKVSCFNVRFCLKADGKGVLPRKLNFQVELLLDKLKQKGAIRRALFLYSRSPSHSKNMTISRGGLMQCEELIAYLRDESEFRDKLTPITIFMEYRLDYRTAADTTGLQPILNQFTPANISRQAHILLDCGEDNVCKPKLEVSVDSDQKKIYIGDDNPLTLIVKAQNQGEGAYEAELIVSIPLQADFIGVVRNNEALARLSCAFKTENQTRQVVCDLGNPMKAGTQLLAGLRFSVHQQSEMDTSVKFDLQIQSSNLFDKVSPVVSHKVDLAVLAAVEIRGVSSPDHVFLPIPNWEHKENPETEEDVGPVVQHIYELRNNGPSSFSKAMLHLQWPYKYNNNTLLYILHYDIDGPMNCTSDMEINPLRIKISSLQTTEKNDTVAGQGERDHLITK
Sequence of Integrin alpha-V/beta-5 (P06756 891-1048 limits assumed): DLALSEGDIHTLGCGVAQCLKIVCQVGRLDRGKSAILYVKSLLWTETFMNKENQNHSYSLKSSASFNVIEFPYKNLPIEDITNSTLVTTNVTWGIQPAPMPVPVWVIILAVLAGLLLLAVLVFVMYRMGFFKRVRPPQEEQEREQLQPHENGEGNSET
Sequence of Integrin alpha-V/beta-5 (P18084 24-799 limits assumed): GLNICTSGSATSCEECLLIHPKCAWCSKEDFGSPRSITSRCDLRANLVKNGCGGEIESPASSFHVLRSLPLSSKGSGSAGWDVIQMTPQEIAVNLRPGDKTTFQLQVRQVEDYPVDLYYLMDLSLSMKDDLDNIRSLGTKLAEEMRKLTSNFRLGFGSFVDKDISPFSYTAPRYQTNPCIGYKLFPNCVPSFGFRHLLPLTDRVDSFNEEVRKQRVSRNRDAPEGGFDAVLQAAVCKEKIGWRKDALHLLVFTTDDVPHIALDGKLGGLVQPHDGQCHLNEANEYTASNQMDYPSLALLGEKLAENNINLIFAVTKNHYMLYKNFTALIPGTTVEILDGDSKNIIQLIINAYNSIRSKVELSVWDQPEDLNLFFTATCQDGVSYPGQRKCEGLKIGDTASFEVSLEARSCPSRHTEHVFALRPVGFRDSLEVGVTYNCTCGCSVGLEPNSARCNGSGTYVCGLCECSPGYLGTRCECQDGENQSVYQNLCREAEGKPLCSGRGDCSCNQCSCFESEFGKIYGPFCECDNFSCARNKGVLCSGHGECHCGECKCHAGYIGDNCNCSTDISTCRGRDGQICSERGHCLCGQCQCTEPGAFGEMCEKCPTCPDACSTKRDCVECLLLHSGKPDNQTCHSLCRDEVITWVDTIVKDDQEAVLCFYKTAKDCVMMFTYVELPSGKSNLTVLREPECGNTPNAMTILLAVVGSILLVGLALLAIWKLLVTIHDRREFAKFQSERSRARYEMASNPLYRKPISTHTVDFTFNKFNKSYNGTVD
On the technique in general: An ELISA detects its analyte on a solid surface through an enzyme-linked reagent.

Series [2] concerns the target Integrin alpha-IIb/beta-3 (Homo sapiens, UniProt P05106+P08514). Briefly: In vitro inhibition of human alphaIIb betaIIIa integrin binding in ELISA. It is filed as protein-complex assay. An outline of the steps: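 Immobilized human fibrinogen (10 µg/mL coat, overnight 4 °C, Tris/Ca buffer pH 7.5) bound by human GPIIbIIIa (40 µg/mL) with compounds 0.027-20.0 µM, 1 h 37 °C; bound receptor detected with anti-GPIIbIIIa mAb then HRP anti-mouse IgG, OPD development, A492. % inhibition vs buffer controls, mean of three determinations; IC50 by four-parameter fit.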

Series [3] is described as follows: Half life in mouse upon 50 mpk peroral administration. It is filed as ADME, organism-based. The note with it: in vivo, po, 50 mg/kg.
A short description of series [4]: Maximum time required to reach maximum plasma concentration in mouse upon 50 mpk peroral administration (n=3); Range = 0.25-0.50 hr. It is filed as ADME, organism-based. The note with it: po, 50 mg/kg.
The subject of a further series is Caco-2. Briefly: In vitro CACO-2 cell permeability potency was determined. It is filed as functional, cell-based. The note with it: Homo sapiens.
The nature of series [5]: Area under curve for the compound was determined at infinity in mouse upon 5 mpk intravenous administration. It is filed as ADME. The note with it: in vivo, 5 mg/kg.
The nature of series [6]: Maximum concentration in mouse plasma upon 50 mpk peroral administration (n=3). The settings on record: po, 50 mg/kg. The class given is ADME, organism-based. Also noted: dose 50 mpk, route oral.
Series [7] is described as follows: Oral bioavailability in mouse (dose 50 mg/kg). The note with it: in vivo. It is filed as ADME, organism-based.
Series [8] can be described thus: Extension in area under curve for the compound was determined in mouse upon 5 mpk intravenous administration. It is filed as ADME. The settings on record: in vivo, 5 mg/kg.
A short description of series [9]: Apparent volume of distribution during the terminal phase was determined in mouse upon 5 mpk intravenous administration. It is filed as ADME, organism-based. The settings on record: in vivo, 5 mg/kg, read-out: Vz.
Series [10] in a line: Mean residence time for the compound was determined in mouse upon 5 mpk intravenous administration. The class given is ADME, organism-based. The note with it: in vivo, 5 mg/kg.
The target in another series is Integrin alpha-5/beta-1 (Homo sapiens, UniProt P05556+P08648). Briefly: In vitro inhibition of human alpha5-beta1 integrin binding in ELISA. It is filed as protein-complex assay. An outline of the steps: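 Human α5β1 coated at 3 µg/mL; blocking and binding at 30 °C. Biotinylated human fibronectin (1 µg/mL) with compounds 0.0001-20 µM, 2 h; NeutrAvidin-HRP 1 h 30 °C, OPD read at 492 nm. % inhibition vs buffer controls averaged over three determinations; IC50 by four-parameter fit.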
Sequence of Integrin alpha-5/beta-1 (P05556 21-798 limits assumed): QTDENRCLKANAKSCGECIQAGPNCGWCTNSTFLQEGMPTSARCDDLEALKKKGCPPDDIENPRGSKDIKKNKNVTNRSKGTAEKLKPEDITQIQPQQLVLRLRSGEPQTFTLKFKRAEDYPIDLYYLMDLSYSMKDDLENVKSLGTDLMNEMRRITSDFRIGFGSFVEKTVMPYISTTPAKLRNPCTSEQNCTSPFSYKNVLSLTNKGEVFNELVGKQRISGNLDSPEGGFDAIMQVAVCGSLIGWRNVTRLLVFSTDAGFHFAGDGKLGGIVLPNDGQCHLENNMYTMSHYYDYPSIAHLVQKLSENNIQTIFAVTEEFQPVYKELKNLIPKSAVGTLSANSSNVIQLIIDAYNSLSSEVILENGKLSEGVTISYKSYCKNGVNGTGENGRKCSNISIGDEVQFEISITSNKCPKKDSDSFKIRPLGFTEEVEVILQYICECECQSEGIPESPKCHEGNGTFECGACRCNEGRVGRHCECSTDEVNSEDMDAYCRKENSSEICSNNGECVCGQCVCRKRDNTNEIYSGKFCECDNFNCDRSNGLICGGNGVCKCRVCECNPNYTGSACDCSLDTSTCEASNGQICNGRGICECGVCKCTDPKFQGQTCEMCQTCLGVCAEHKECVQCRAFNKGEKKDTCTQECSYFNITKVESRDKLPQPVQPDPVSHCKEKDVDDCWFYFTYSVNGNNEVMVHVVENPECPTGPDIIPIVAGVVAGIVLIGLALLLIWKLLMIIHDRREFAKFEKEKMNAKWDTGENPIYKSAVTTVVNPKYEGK
Sequence of Integrin alpha-5/beta-1 (P08648 42-894 limits assumed): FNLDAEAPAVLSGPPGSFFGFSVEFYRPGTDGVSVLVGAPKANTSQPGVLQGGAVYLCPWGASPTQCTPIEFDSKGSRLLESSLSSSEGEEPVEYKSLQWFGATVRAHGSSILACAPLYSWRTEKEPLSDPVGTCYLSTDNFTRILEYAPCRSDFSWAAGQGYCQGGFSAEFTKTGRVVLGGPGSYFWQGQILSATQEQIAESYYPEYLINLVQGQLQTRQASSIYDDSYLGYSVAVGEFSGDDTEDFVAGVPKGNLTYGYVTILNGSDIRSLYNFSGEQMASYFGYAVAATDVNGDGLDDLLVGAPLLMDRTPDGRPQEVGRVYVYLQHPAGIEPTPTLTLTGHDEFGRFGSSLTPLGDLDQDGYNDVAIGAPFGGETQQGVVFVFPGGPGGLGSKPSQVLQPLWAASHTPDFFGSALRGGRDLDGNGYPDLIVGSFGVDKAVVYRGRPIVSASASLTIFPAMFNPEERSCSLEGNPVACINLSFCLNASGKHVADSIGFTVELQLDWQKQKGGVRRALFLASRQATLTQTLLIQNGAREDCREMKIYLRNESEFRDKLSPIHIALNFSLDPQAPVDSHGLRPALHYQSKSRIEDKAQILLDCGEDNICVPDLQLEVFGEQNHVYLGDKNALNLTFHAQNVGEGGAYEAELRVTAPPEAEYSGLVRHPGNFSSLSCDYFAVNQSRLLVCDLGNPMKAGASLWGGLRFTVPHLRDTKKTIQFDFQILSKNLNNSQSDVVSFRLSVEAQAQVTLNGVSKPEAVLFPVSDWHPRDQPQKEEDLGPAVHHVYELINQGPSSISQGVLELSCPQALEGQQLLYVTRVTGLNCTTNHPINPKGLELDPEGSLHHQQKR
Sequence of Integrin alpha-5/beta-1 (P08648 895-1049 limits assumed): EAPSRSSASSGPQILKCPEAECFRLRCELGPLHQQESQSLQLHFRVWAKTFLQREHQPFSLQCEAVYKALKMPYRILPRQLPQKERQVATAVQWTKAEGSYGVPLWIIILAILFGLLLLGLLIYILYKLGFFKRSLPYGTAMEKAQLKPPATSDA

The next series addresses Integrin alpha-V/beta-3 (Homo sapiens, UniProt P05106+P06756). Briefly: In vitro inhibition of human alphaV-beta3 integrin binding in ELISA. It is filed as protein-complex assay. An outline of the steps: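 Plate-coated human αvβ3 (0.4 µg/mL) in Tris buffer with Ca, Mg, Mn; compounds 0.0001-20.0 µM with biotinylated human vitronectin (1 µg/mL), 2 h, room temperature throughout. NeutrAvidin-HRP detection, OPD read at 492 nm; % inhibition vs buffer controls from triplicate determinations, IC50 by four-parameter fit.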

Series [11] can be described thus: Area under curve for the compound was determined at infinity in mouse upon 50 mpk peroral administration. It is filed as ADME. The note with it: in vivo, po, 50 mg/kg.
Series [12] is described as follows: Maximum clearance in mouse upon 5 mpk intravenous administration. It is filed as ADME, organism-based. The settings on record: in vivo, 5 mg/kg.
A short description of series [13]: Half life in mouse upon 5 mpk intravenous administration. The settings on record: in vivo, 5 mg/kg. The class given is ADME, organism-based.

Sequence of Integrin alpha-V/beta-3 (P05106 27-788 limits assumed): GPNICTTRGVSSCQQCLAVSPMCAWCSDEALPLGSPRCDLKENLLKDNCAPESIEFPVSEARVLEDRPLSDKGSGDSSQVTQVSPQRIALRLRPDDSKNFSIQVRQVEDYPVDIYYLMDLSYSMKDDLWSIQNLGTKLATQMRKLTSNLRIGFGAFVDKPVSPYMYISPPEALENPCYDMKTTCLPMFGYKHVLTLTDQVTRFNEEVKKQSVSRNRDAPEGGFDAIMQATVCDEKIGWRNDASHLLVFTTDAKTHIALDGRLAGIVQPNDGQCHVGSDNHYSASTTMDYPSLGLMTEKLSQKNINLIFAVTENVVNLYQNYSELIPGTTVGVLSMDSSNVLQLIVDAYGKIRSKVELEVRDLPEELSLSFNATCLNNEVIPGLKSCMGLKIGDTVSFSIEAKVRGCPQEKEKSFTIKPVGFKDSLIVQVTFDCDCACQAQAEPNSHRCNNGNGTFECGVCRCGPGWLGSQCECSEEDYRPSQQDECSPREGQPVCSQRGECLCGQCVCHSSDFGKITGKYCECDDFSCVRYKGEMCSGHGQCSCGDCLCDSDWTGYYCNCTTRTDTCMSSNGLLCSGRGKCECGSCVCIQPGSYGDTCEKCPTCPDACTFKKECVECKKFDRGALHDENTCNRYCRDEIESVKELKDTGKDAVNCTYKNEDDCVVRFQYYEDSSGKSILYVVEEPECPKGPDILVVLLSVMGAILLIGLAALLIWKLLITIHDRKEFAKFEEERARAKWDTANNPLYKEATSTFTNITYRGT
Sequence of Integrin alpha-V/beta-3 (P06756 31-889 limits assumed): as the sequence (P06756 31-889 limits assumed) above
Sequence of Integrin alpha-V/beta-3 (P06756 891-1048 limits assumed): as the sequence (P06756 891-1048 limits assumed) above

In the case of `CNc1cccc(CCOc2ccc3c(CCC(=O)O)coc3c2)n1`, the “Ext AUC” value in series [1] came out at 1%; in series [8] it was 2%. Moreover, the IC50 is 420 nM at Integrin alpha-V/beta-5, over 20000 nM in [2], over 20000 nM on Integrin alpha-5/beta-1 and 33 nM at Integrin alpha-V/beta-3. Further, the figures for the half-life in series [3] and in series [13] were 115 min and 5.4 min, respectively. Further, the Tmax in series [4] was determined as 30 min. The Permeability in the series on Caco-2 is 1.7e-05 AB cm/s. Moreover, the AUC inf in [5] is 1280 ng·h/mL; in series [11], 14600 ng·h/mL. This compound also showed a Cmax in series [6] of 16200 ng/mL. Also, the bioavailability in [7] was determined as 114%. For the same compound, the Vd in [9] was determined as 0.5 L/kg. The same compound showed an MRT in series [10] of 6.6 min. Further, the clearance in [12] came out at 65.1 mL/min/kg.
For the compound `O=C(O)CCn1ccc2cc(OCCCNc3ccccn3)ccc21`, the IC50 on Integrin alpha-V/beta-5 was 2.5 nM; in series [2], over 20000 nM; on Integrin alpha-5/beta-1, over 20000 nM; on Integrin alpha-V/beta-3 it was 470 nM. Besides, in the series on Caco-2, the Permeability worked out at 6e-06 AB cm/s.
Consider `CNc1cccc(CCOc2ccc3c(ccn3CCC(=O)O)c2)n1`, for which the “Ext AUC” value in [1] is given as 7%; in series [8] it was 3%. Also, the IC50 on Integrin alpha-V/beta-5 was 210 nM; in series [2], over 20000 nM; at Integrin alpha-5/beta-1 it was 15000 nM; on Integrin alpha-V/beta-3 it was 49 nM. The half-life is 143 min in [3] and 93.6 min in series [13]. The Tmax in series [4] stood at 30 min. The same compound registered a Permeability in the series with Caco-2 of 6e-06 AB cm/s. Also, the figures for the AUC inf in series [5] and in series [11] were 7100 ng·h/mL and 64000 ng·h/mL, respectively. The highest level in [6] (Cmax) was 38300 ng/mL. In addition, the bioavailability in [7] stood at 90%. Also, the Vd in series [9] came out at 1.58 L/kg. Moreover, in [10], the MRT was 103 min. The clearance in series [12] came to 11.7 mL/min/kg.
Take `CNc1cccc(CCOc2ccc3c(CCC(=O)O)csc3c2)n1`: the “Ext AUC” value in [1] amounted to 5%; in series [8], 1%. The IC50 on Integrin alpha-V/beta-5 is 140 nM; in [2], over 20000 nM; on Integrin alpha-5/beta-1 it was 7800 nM; at Integrin alpha-V/beta-3 it was 30 nM. For the same compound, the figures for the half-life in [3] and in series [13] were 140 min and 44.4 min, respectively. Besides, the Tmax in [4] is 30 min. This compound also displayed a Permeability in the series on Caco-2 of 1.6e-05 AB cm/s. In addition, the AUC inf in series [5] stood at 5040 ng·h/mL; in series [11], 36700 ng·h/mL. Also, in series [6], the highest level (Cmax) was 27500 ng/mL. The bioavailability in series [7] was determined as 73%. In addition, the Vd in series [9] came to 1.05 L/kg. Moreover, in [10], the MRT worked out at 33.6 min. Also, the clearance in series [12] turned out to be 16.5 mL/min/kg.
